In ChEMBL document CHEMBL4811287, “Discovery of dronedarone and its analogues as NLRP3 inflammasome inhibitors with potent anti-inflammation activity” (Bioorg Med Chem Lett, 2021):
Activity calls are given as the source filed them. No cut-off for these calls is given here.

Assays:
[1] = target: NACHT, LRR and PYD domains-containing protein 3 (Mus musculus, UniProt Q8R4B8); assay: (§1) Inhibition of NLRP3 inflammasome in LPS-primed mouse J774.A1 cells assessed as reduction in IL-1beta secretion preincubated with compound for 1 hr followed by nigericin stimulation for 1 hr by ELISA; format: cell-based
Chain of NACHT, LRR and PYD domains-containing protein 3 (Q8R4B8 whole entry, the tested form may be a part): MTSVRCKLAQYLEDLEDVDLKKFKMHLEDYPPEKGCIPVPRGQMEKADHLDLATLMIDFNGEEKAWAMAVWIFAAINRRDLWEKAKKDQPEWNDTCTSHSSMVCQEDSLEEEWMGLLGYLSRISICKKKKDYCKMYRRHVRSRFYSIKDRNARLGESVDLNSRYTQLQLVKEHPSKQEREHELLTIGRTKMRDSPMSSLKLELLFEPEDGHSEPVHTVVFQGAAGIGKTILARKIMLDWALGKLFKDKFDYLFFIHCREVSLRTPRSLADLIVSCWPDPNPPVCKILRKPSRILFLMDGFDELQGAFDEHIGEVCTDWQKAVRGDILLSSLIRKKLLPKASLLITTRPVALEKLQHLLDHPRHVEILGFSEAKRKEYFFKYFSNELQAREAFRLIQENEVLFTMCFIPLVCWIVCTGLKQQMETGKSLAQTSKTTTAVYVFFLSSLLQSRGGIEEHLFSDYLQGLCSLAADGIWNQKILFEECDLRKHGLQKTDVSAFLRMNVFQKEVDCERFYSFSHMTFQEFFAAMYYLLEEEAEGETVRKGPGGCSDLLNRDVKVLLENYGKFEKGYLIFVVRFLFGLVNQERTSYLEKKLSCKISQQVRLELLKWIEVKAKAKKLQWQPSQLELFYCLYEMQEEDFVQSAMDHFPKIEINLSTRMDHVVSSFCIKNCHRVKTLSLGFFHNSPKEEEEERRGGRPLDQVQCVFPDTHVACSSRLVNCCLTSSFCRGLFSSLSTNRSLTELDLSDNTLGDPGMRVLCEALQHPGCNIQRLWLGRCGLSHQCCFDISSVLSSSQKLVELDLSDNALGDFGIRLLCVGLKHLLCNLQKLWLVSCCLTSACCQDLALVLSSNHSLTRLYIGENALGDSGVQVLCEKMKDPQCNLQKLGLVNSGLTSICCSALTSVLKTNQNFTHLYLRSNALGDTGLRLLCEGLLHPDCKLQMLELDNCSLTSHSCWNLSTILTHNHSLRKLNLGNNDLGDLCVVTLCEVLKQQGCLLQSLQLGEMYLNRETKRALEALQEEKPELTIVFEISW
Outline: (§2)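 J774A.1 murine macrophages primed with LPS, exposed to compound at indicated doses for 1 h, then stimulated with nigericin for another 1 h; IL-1β released into supernatant measured by ELISA.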

[2] = Inhibition of ATP-sensitive K+ channel in LPS-activated human monocytes assessed as inhibition of NLRP3 inflammasome activation-mediated IL-1beta release; format: cell-based; settings: Monocyte
J774.A1 = assay: Effect on NLRP3 expression in LPS/nigericin-stimulated mouse J774.A1 cell lysates by western blot analysis; format: functional, subcellular
Outline: (§3)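 LPS-primed J774A.1 cells treated with compound, then nigericin-activated; NLRP3-related proteins analysed by Western blot in cell supernatant (caspase-1 p20, IL-1β) and cell lysate.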

Mus musculus [3] = assay: Antiinflammatory activity against LPS-induced sepsis C57BL/6 mouse model assessed as decrease in peritoneal fluid TNF-alpha level at 100 mg/kg, ip administered as single dose prior to LPS challenge by ELISA; format: functional, organism-based
Outline: (§4)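 C57BL/6 mice given 100 mg/kg ahead of intraperitoneal LPS injection. Serum and peritoneal lavage fluid collected and cytokines (IL-1β, IL-6, TNF-α) quantified by ELISA. n = 5 per group, means ± SEM, compared against LPS-only group.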

Mus musculus [4] = assay: Antiinflammatory activity against LPS-induced sepsis C57BL/6 mouse model assessed as decrease in serum IL-6 level at 100 mg/kg, ip administered as single dose prior to LPS challenge by ELISA; format: functional; settings: C57BL/6, ip; outline: as §4
[5] = target: NACHT, LRR and PYD domains-containing protein 3 (Mus musculus) (UniProt Q8R4B8); assay: Inhibition of NLRP3 inflammasome in LPS/nigericin-stimulated mouse J774.A1 cells assessed as reduction in IL-1beta level in cell supernatant by Western blot analysis; settings: dose 1-20 µM; outline: as §3
Chain of NACHT, LRR and PYD domains-containing protein 3 (Mus musculus) (Q8R4B8 whole entry, the tested form may be a part): as above

[6] = target: NACHT, LRR and PYD domains-containing protein 3 (Mus musculus) (UniProt Q8R4B8); assay: as §1; format: cell-based; settings: time 2.0 hrs; outline: as §2
Mus musculus [7] = assay: Antiinflammatory activity against LPS-induced sepsis C57BL/6 mouse model assessed as decrease in serum IL-1beta level at 100 mg/kg, ip administered as single dose prior to LPS challenge by ELISA; format: functional; settings: C57BL/6, ip; outline: as §4
[8] = target: NACHT, LRR and PYD domains-containing protein 3 (Mus musculus) (UniProt Q8R4B8); assay: Inhibition of NLRP3 inflammasome in LPS/nigericin-stimulated mouse J774.A1 cells assessed as effect on pro-IL-1beta expression level in cell lysates by Western blot analysis; format: subcellular; outline: as §3
Mus musculus [9] = assay: Antiinflammatory activity against LPS-induced sepsis C57BL/6 mouse model assessed as decrease in peritoneal fluid IL-1beta level at 100 mg/kg, ip administered as single dose prior to LPS challenge by ELISA; format: functional; settings: C57BL/6, ip; outline: as §4
[10] = target: NACHT, LRR and PYD domains-containing protein 3 (Mus musculus) (UniProt Q8R4B8); assay: Inhibition of NLRP3 inflammasome in LPS/nigericin-stimulated mouse J774.A1 cells assessed as effect on ASC expression level in cell lysates by Western blot analysis; format: subcellular; outline: as §3
Mus musculus [11] = assay: Antiinflammatory activity against LPS-induced sepsis C57BL/6 mouse model assessed as decrease in peritoneal fluid IL-6 level at 100 mg/kg, ip administered as single dose prior to LPS challenge by ELISA; format: functional; settings: C57BL/6, ip; outline: as §4
[12] = target: NACHT, LRR and PYD domains-containing protein 3 (Mus musculus) (UniProt Q8R4B8); assay: Inhibition of NLRP3 inflammasome in LPS/nigericin-stimulated mouse J774.A1 cells assessed as effect on pro-caspase-1 expression level in cell lysates by Western blot analysis; format: subcellular; outline: as §3
Mus musculus [13] = assay: Antiinflammatory activity against LPS-induced sepsis C57BL/6 mouse model assessed as decrease in serum TNF-alpha level at 100 mg/kg, ip administered as single dose prior to LPS challenge by ELISA; format: functional; settings: C57BL/6, ip; outline: as §4
[14] = target: NACHT, LRR and PYD domains-containing protein 3 (Mus musculus) (UniProt Q8R4B8); assay: Inhibition of NLRP3 inflammasome in LPS/nigericin-stimulated mouse J774.A1 cells assessed as reduction in caspase 1 p20 level in cell supernatants by Western blot analysis; settings: dose 1-20 µM; outline: as §3
Microglia = assay: Inhibition of Ca2+ channel in mouse microglial cells assessed as inhibition of Abeta-stimulated NLRP3 inflammasome activation-mediated IL-1beta release at 36 nM by ELISA; format: cell-based
[15] = Inhibition of K+ channel in LPS-primed mouse bone marrow derived macrophages assessed as inhibition of NLRP3 inflammasome activation-mediated IL-1beta release; format: tissue-based; settings: BMDM
[16] = Inhibition of Cl- channel in human monocytes assessed as inhibition of ATP-induced NLRP3 inflammasome-activation mediated IL-1beta release; format: cell-based; settings: Monocyte

SMILES	IC50 [1] [µM]	further results
CCCCc1oc2ccccc2c1C(=O)c1ccc(OCCCN(CCCC)CCCC)cc1	> 100	
CCCCc1oc2ccc(NC(C)=O)cc2c1C(=O)c1ccc(OCCCN(CCCC)CCCC)cc1	6.77	
CCCCc1oc2ccc(NC(=O)NC3CCCC3)cc2c1C(=O)c1ccc(OCCCN(CCCC)CCCC)cc1	25	
CCCCc1oc2ccc(NC(=O)c3ccc(OC)cc3)cc2c1C(=O)c1ccc(OCCCN(CCCC)CCCC)cc1	> 100	
COc1ccc(Cl)cc1C(=O)NCCc1ccc(S(=O)(=O)NC(=O)NC2CCCCC2)cc1 [GLYBURIDE]		IC50 [2]: 12 µM
CCCCc1oc2ccc(NC(=O)NCCC)cc2c1C(=O)c1ccc(OCCCN(CCCC)CCCC)cc1	19.2	
CCCCc1oc2ccc(NS(=O)(=O)CC)cc2c1C(=O)c1ccc(OCCCN(CCCC)CCCC)cc1	19	
CCCCc1oc2ccc(NC(=O)NC(C)C)cc2c1C(=O)c1ccc(OCCCN(CCCC)CCCC)cc1	13.3	
CCCCc1oc2ccc(S(N)(=O)=O)cc2c1C(=O)c1ccc(OCCCN(CCCC)CCCC)cc1	26.7	
CCCCc1oc2ccc(NC(=O)NC3CCCCC3)cc2c1C(=O)c1ccc(OCCCN(CCCC)CCCC)cc1	74.8	
CCCCc1oc2ccc(S(=O)(=O)N(CCC)CCC)cc2c1C(=O)c1ccc(OCCCN(CCCC)CCCC)cc1	> 100	
CCCCc1oc2ccc(NS(=O)(=O)c3cccnc3)cc2c1C(=O)c1ccc(OCCCN(CCCC)CCCC)cc1	33.4	
CCCCc1oc2ccc(NS(C)(=O)=O)cc2c1C(=O)c1ccc(OCCCN(CCCC)CCCC)cc1 [DRONEDARONE]	6.84	
CCCCc1oc2ccc(NC(=O)C(C)C)cc2c1C(=O)c1ccc(OCCCN(CCCC)CCCC)cc1	3.85	Activity (J774.A1): inactive; Activity (Mus musculus [3]): inactive; inhibition in vivo at 100 mg/kg (Mus musculus [4]): 0%; inhibition [5]: Dose-Dependent Effect; inhibition [6]: Dose-Dependent Effect; inhibition in vivo at 100 mg/kg (Mus musculus [7]): 42%; inhibition [8]: inactive; inhibition in vivo at 100 mg/kg (Mus musculus [9]): 22%; inhibition [10]: inactive; inhibition in vivo at 100 mg/kg (Mus musculus [11]): 2%; inhibition [12]: inactive; inhibition in vivo at 100 mg/kg (Mus musculus [13]): 18%; inhibition [14]: Dose-Dependent Effect
CCCCc1oc2ccc(NS(=O)(=O)C3CCCCC3)cc2c1C(=O)c1ccc(OCCCN(CCCC)CCCC)cc1	25	
CCCCc1oc2ccc(NC(=O)Nc3ccc(C)cc3)cc2c1C(=O)c1ccc(OCCCN(CCCC)CCCC)cc1	71.2	
CCCCc1oc2ccc(NS(=O)(=O)C3CC3)cc2c1C(=O)c1ccc(OCCCN(CCCC)CCCC)cc1	45.5	
CCCCc1oc2ccc(NS(=O)(=O)c3ccc(C(F)(F)F)cc3)cc2c1C(=O)c1ccc(OCCCN(CCCC)CCCC)cc1	81.6	
C=CC(=O)Nc1ccc2oc(CCCC)c(C(=O)c3ccc(OCCCN(CCCC)CCCC)cc3)c2c1	26.7	
CCCCc1oc2ccc(NC(=O)C(C)(C)C)cc2c1C(=O)c1ccc(OCCCN(CCCC)CCCC)cc1	9.03	
CCCCc1oc2ccc(NS(=O)(=O)c3ccc(F)cc3)cc2c1C(=O)c1ccc(OCCCN(CCCC)CCCC)cc1	12.7	

SMILES	IC50 [1] [µM]	further results
COCCOC(=O)C1=C(C)NC(C)=C(C(=O)OC(C)C)C1c1cccc([N+](=O)[O-])c1 (stereo not given)		inhibition (Microglia): 48%
CCCCc1oc2ccc(NS(=O)(=O)NC)cc2c1C(=O)c1ccc(OCCCN(CCCC)CCCC)cc1	11.4	
CCCCc1oc2ccc(NC(=O)Nc3ccc(Cl)cc3)cc2c1C(=O)c1ccc(OCCCN(CCCC)CCCC)cc1	16.1	
CCCCC(=O)Nc1ccc2oc(CCCC)c(C(=O)c3ccc(OCCCN(CCCC)CCCC)cc3)c2c1	5.82	
CCCCc1oc2ccc(NC(=O)c3ccccc3)cc2c1C(=O)c1ccc(OCCCN(CCCC)CCCC)cc1	13.3	
CCCCc1oc2ccc(N)cc2c1C(=O)c1ccc(OCCCN(CCCC)CCCC)cc1	> 100	
CCCCc1oc2ccc(NS(=O)(=O)N(C)C)cc2c1C(=O)c1ccc(OCCCN(CCCC)CCCC)cc1	13.4	
CCCCc1oc2ccc(S(=O)(=O)NC(C)C)cc2c1C(=O)c1ccc(OCCCN(CCCC)CCCC)cc1	42.5	
CC(O)CC(=O)O (stereo not drawn) [3-HYDROXYBUTYRIC ACID, (+/-)-]		IC50 [15]: 2 mM
CCCCc1oc2ccc(NS(=O)(=O)NC(C)C)cc2c1C(=O)c1ccc(OCCCN(CCCC)CCCC)cc1	7.65	
CCCCc1oc2ccc(S(=O)(=O)NOC)cc2c1C(=O)c1ccc(OCCCN(CCCC)CCCC)cc1	83.8	
CCCCc1oc2ccc(NS(=O)(=O)c3ccc(OC)cc3)cc2c1C(=O)c1ccc(OCCCN(CCCC)CCCC)cc1	27.9	
C=CS(=O)(=O)Nc1ccc2oc(CCCC)c(C(=O)c3ccc(OCCCN(CCCC)CCCC)cc3)c2c1	25.3	
C=C(CC)C(=O)c1ccc(OCC(=O)O)c(Cl)c1Cl [ETHACRYNIC ACID]		IC50 [16]: 3000 nM
CCCCc1oc2ccc(NS(=O)(=O)c3ccccc3)cc2c1C(=O)c1ccc(OCCCN(CCCC)CCCC)cc1	10.7	
CCCCc1oc2ccc(NC(=O)Nc3ccc(C#N)cc3)cc2c1C(=O)c1ccc(OCCCN(CCCC)CCCC)cc1	18.5	
CCCCc1oc2ccc(S(=O)(=O)N(C)C)cc2c1C(=O)c1ccc(OCCCN(CCCC)CCCC)cc1	61.1	
CCCCc1oc2ccc(S(=O)(=O)NCCN(C)C)cc2c1C(=O)c1ccc(OCCCN(CCCC)CCCC)cc1	> 100	
CCCCc1oc2ccc(NC(=O)Nc3ccc(OC)cc3)cc2c1C(=O)c1ccc(OCCCN(CCCC)CCCC)cc1	24.5	
CCCCc1oc2ccc(S(=O)(=O)NC)cc2c1C(=O)c1ccc(OCCCN(CCCC)CCCC)cc1	22.2	
CCCCc1oc2ccc(NS(=O)(=O)c3ccc(C)cc3)cc2c1C(=O)c1ccc(OCCCN(CCCC)CCCC)cc1	25	
